Source: ChEMBL document CHEMBL3259576, “Design and Evaluation of ω-Hydroxy Fatty Acids Containing α-GalCer Analogues for CD1d-Mediated NKT Cell Activation” (ACS Med Chem Lett, 2014)
The source made the active and inactive calls.

Key:
Mus musculus [1] = organism: Mus musculus; experiment: Stimulation of mouse CD1d-mediated IL-4 production in mouse splenocytes measured at 32 ng/ml after 72 hrs by ELISA; type: cell-based
Summary of the method: (§1)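 Mouse splenocytes were treated individually with glycolipid and cultured for 72 h. IFN-γ and IL-4 in the culture were then measured. Results are expressed as relative activity, as means ±SD of triplicates, from one representative of two independent experiments.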

Mus musculus [2] = organism: Mus musculus; experiment: Stimulation of mouse CD1d-mediated IFN-gamma production in C57BL/6 mouse splenocytes measured at 32 ng/ml after 72 hrs by ELISA; type: cell-based; summary of the method: as §1
RBL = experiment: Stimulation of mouse CD1d-mediated IL-2 production in DN32.D3 hybridoma cells co-cultured with mouse CD1d transfected RBL cells measured at 32 to 500 ng/ml after 16 hrs by ELISA
Mus musculus [3] = experiment: In vivo stimulation of mouse CD1d-mediated peak IL4 production in C57BL/6 mouse serum measured at 0.5 ug, iv after 2 hrs by ELISA; type: functional, organism-based
Mus musculus [4] = experiment: In vivo stimulation of mouse CD1d-mediated peak IFN-gamma production in C57BL/6 mouse serum measured at 0.5 ug, iv after 12 hrs by ELISA; type: functional, organism-based

Measured: Activity

CCCCCCCCCCCCCC[C@@H](O)[C@@H](O)[C@H](CO[C@H]1O[C@H](CO)[C@H](O)[C@H](O)[C@H]1O)NC(=O)CCCCCCCCCCC
active: Mus musculus [1] | Mus musculus [2] | RBL

CCCCCCCCCCCCCC[C@@H](O)[C@@H](O)[C@H](CO[C@H]1O[C@H](CO)[C@H](O)[C@H](O)[C@H]1O)NC(=O)CCCCCCCCCCCO
active: Mus musculus [1] | Mus musculus [2] | RBL

CCCCCCCCCCCCCC[C@@H](O)[C@@H](O)[C@H](CO[C@H]1O[C@H](CO)[C@H](O)[C@H](O)[C@H]1O)NC(=O)CCCCCCCCCC
active: Mus musculus [1] | Mus musculus [2] | RBL

CCCCCCCCCCCCCCCCCCCCCCCCCC(=O)N[C@@H](CO[C@H]1O[C@H](CO)[C@H](O)[C@H](O)[C@H]1O)[C@H](O)[C@H](O)CCCCCCCCCCCCCC
active: all assays above

CCCCCCCCCCCCCC[C@@H](O)[C@@H](O)[C@H](CO[C@H]1O[C@H](CO)[C@H](O)[C@H](O)[C@H]1O)NC(=O)CCCCCCCCCCCCCCCO
active: Mus musculus [1] | Mus musculus [2]

CCCCCCCCCCCCCC[C@@H](O)[C@@H](O)[C@H](CO[C@H]1O[C@H](CO)[C@H](O)[C@H](O)[C@H]1O)NC(=O)CCCCCCCCCCO
active: all assays above
